Common to all, as to assay type: functional, organism-based
For assay [1], the target named is T1, Serotonin 3 (5-HT3) receptor (Rattus norvegicus) (UniProt P35563+Q9JJ16). Briefly: 5-hydroxytryptamine 3 receptor antagonistic activity measured by inhibition of 5-HT-induced bradycardia (iv administration 10 ug/kg dose in urethane-anesthetized rats). An outline of the steps: (§1)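 Urethane-anesthetized rats. First 5HT challenge 30 μg/kg iv gives a transient bradycardia. Once heart rate is back at steady state (≤5 min), test compound or saline goes in via the femoral vein. 5HT 30 μg/kg iv is repeated 15 min later. % inhibition is the difference between first and second bradycardia at peak, each animal its own control. Means ± SEM, groups of 3–16 rats.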

The target in assay [2] is T1, Serotonin 3 (5-HT3) receptor (Rattus norvegicus). Nature of the assay: 5-hydroxytryptamine 3 receptor antagonistic activity was measured by the inhibition of 5H+ T-induced bradycardia after iv administration of 3 ug/kg dose in urethane-anesthetized rats. The procedure, abridged:
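Urethane-anesthetized rats; antagonist or saline given iv via femoral vein after heart rate settled (≤5 min) from an initial 5HT challenge (30 µg/kg iv). 5HT was given again 15 min later. Peak bradycardia measured, each rat its own control; % inhibition = difference between first and second responses. Groups of 3–16 rats, means ± SEM.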

For assay [3] the target is unchanged. Nature of the assay: 5-HT3 receptor antagonistic activity was measured by the inhibition of 5-HT-induced bradycardia after iv administration of 1000 ug/kg dose in urethane-anesthetized rats. The procedure, abridged: as §1
For assay [4] the target is unchanged. Briefly: 5-hydroxytryptamine 3 receptor antagonistic activity was measured by the inhibition of 5H+ T-induced bradycardia after iv administration of 1000 ug/kg dose in urethane-anesthetized rats. An outline of the steps: as §1
The target is the same in assay [5]. Nature of the assay: 5-hydroxytryptamine 3 receptor antagonistic activity as inhibition of 5-HT-induced bradycardia after iv administration of 100 ug/kg dose in urethane-anesthetized rats. The procedure, abridged: as §1
The target is the same in assay [6]. Nature of the assay: 5-hydroxytryptamine 3 receptor antagonistic activity was measured by the inhibition of 5-HT-induced bradycardia after iv administration of 1000 ug/kg dose in urethane-anesthetized rats. The procedure, abridged:
as §1

The values below come from ChEMBL document CHEMBL1125286, “Zatosetron, a potent, selective, and long-acting 5HT3 receptor antagonist: synthesis and structure-activity relationships” (J Med Chem, 1992).

One may read the inhibition as the change of the read-out against control, counted positive when it falls. A higher inhibition goes with a response far below the control. Take `COc1cc2c(c(C(=O)NC3CC4CCC(C3)N4C)c1)OC(C)(C)C2` (stereo not given): in assay [1], the inhibition was 2.9%.

In the case of `CN1[C@@H]2CC[C@H]1C[C@@H](NC(=O)c1cc(Cl)cc3c1OC(C)(C)C3)C2` (stereo in doubt; 50), the results for the inhibition in assay [2] and in assay [1] were 25.9% and 67.1%, respectively.

As for `CN1C2CCC1CC(NC(=O)c1cc(F)cc3c1OC(C)(C)C3)C2` (stereo not given), the inhibition in assay [1] amounted to 71.7%. Turning to `CN1C2CCC1CC(NC(=O)c1cc(O)cc3c1OC(C)(C)C3)C2` (stereo not given), the inhibition in assay [1] was determined as 54.7%.

The compound `CN1CCC(OC(=O)c2ccccc2)CC1` displayed an inhibition in assay [3] of 0%. Consider `CN1C2CCC1CC(NC(=O)c1ccc3c(c1)OC(C)(C)C3)C2` (stereo not given), for which the inhibition in assay [1] stood at 0%. Still for that read-out and setting: as for `CC1Cc2cc(F)cc(C(=O)OC3CC4CCC(C3)N4C)c2O1` (stereo not given), the figure is 32.2%.

Consider `CN1C2CCC1CC(OC(=O)c1ccccc1Oc1ccccc1)C2` (stereo not given), for which the inhibition in assay [4] amounted to 54.5%. Take `CN1C2CCC1CC(OC(=O)c1cccc3c1Cc1ccccc1-3)C2` (stereo not given): the inhibition in assay [4] was 51%. In the case of `Cc1cc2c(c(C(=O)NC3CC4CCC(C3)N4C)c1)OC(C)(C)C2` (stereo not given), the figures for the inhibition in assay [2] and in assay [1] were 11.2% and 87.1%, respectively. For `CC1Cc2cccc(C(=O)NC3CC4CCC(C3)N4C)c2O1` (stereo not given), the inhibition in assay [1] amounted to 22.3%; in assay [5] it was 87.6%. With `CN1C2CCC1CC(CC(=O)c1ccccc1)C2` (stereo not given), in assay [5], the inhibition was determined as 31.3%. For the compound `CN1C2CCC1CC(OC(=O)c1cccc3c1OCC3)C2` (stereo not given), the inhibition in assay [1] stood at 27%; in assay [5], 51.2%.

On to `CN1C2CCC1CC(NC(=O)c1cc(Br)cc3c1OC(C)(C)C3)C2` (stereo not given), for which the inhibition worked out at 15.9% in assay [2] and 68.7% in assay [1]. As for `CN1[C@@H]2CC[C@H]1C[C@@H](OC(=O)c1cc(Cl)cc(Cl)c1)C2`, the results for the inhibition in assay [1] and in assay [5] were 9.7% and 71.4%, respectively. As for `CN1C2CCC1CC(OC(=O)c1ccc(OC(F)(F)F)cc1)C2` (stereo not given), the inhibition in assay [6] worked out at 4.7%. Compound `CC1Cc2cccc(C(=O)OC3CC4CCC(C3)N4C)c2O1` (stereo not given) had an inhibition in assay [1] of 30.6%.

`CN1C2CCC1CC(OC(=O)c1cccc3c1OC(C)(C)C3)C2` (stereo not given): the results for the inhibition in assay [2] and in assay [1] were 20.8% and 38%, respectively.
